Assay results from ChEMBL document CHEMBL1135962, “The first synthesis and antifungal activities of 9-methoxystrobilurin-type beta-substituted beta-methoxyacrylate” (2002).
The source made the active and inactive calls. The rule behind the calls is not given here.

What was measured:
Penicillium citrinum [1] = experiment: Compound was evaluated for antifungal activity against penicillium ctrinum R-3703 as diameter of inhibition zone at a concentration 0.1 ug/disk; NE means not effective; type: functional, organism-based
Procedure, shortened: (§1)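 Disk-diffusion assay against the fungal strain named in the line. Inhibition-zone diameter was measured after 48 h incubation and is the mean of two samples. Scoring codes used: not effective, slightly effective, incomplete inhibition.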

Saccharomyces cerevisiae [2] = experiment: Compound was evaluated for antifungal activity against Saccharomyces cerevisiae IAM 4861 as diameter of inhibition zone at a concentration 0.1 ug/disk; NE means not effective; type: functional, organism-based; procedure, shortened: as §1
Fusarium solani [3] = experiment: Compound was evaluated for antifungal activity against Fusarium solani R-2800 as diameter of inhibition zone at a concentration 1 ug/disk; NE means not effective; type: functional, organism-based; procedure, shortened: as §1
Aspergillus fumigatus [4] = experiment: Compound was evaluated for antifungal activity against Aspergillus fumigatum R-1301 as diameter of inhibition zone at a concentration 1 ug/disk; NE means not effective; type: functional, organism-based; procedure, shortened: as §1
Aspergillus fumigatus [5] = experiment: Compound was evaluated for antifungal activity against Aspergillus fumigatum R-1301 as diameter of inhibition zone at a concentration 0.1 ug/disk; NE means not effective; type: functional, organism-based; procedure, shortened: as §1
Fusarium solani [6] = experiment: Compound was evaluated for antifungal activity against Fusarium solani R-2800 as diameter of inhibition zone at a concentration 10 ug/disk; NE means not effective; type: functional, organism-based; procedure, shortened: as §1
Candida albicans [7] = experiment: Compound was evaluated for antifungal activity against Candida albicans IFO 1594 as diameter of inhibition zone at a concentration 0.1 ug/disk; NE means not effective; type: functional, organism-based; procedure, shortened: as §1
Candida albicans [8] = experiment: Compound was evaluated for antifungal activity against Candida albicans IFO 1594 as diameter of inhibition zone at a concentration 1 ug/disk; NE means not effective; type: functional, organism-based; procedure, shortened: as §1
Fusarium solani [9] = experiment: Compound was evaluated for antifungal activity against Fusarium solani R-2800 as diameter of inhibition zone at a concentration 0.1 ug/disk; NE means not effective; type: functional, organism-based; procedure, shortened: as §1
Penicillium citrinum [10] = experiment: Compound was evaluated for antifungal activity against penicillium ctrinum R-3703 as diameter of inhibition zone at a concentration 1 ug/disk; SE means slightly effective; type: functional, organism-based; procedure, shortened: as §1
Saccharomyces cerevisiae [11] = experiment: Compound was evaluated for antifungal activity against Saccharomyces cerevisiae IAM 4861 as diameter of inhibition zone at a concentration 1 ug/disk; SE means slightly effective; type: functional, organism-based; procedure, shortened: as §1
Aspergillus fumigatus [12] = experiment: Compound was evaluated for antifungal activity against Aspergillus fumigatum R-1301 as diameter of inhibition zone at a concentration 10 ug/disk; NE means not effective; type: functional, organism-based; procedure, shortened: as §1
Saccharomyces cerevisiae [13] = experiment: Compound was evaluated for antifungal activity against Saccharomyces cerevisiae IAM 4861 as diameter of inhibition zone at a concentration 10 ug/disk; SE means slightly effective; type: functional, organism-based; procedure, shortened: as §1
Penicillium citrinum [14] = experiment: Compound was evaluated for antifungal activity against penicillium ctrinum R-3703 as diameter of inhibition zone at a concentration 1 ug/disk; NE means not effective; type: functional, organism-based; procedure, shortened: as §1
Penicillium citrinum [15] = experiment: Compound was evaluated for antifungal activity against penicillium ctrinum R-3703 as diameter of inhibition zone at a concentration 10 ug/disk; NE means not effective; type: functional, organism-based; procedure, shortened: as §1
Candida albicans [16] = experiment: Compound was evaluated for antifungal activity against Candida albicans IFO 1594 as diameter of inhibition zone at a concentration 10 ug/disk; NE means not effective; type: functional, organism-based; procedure, shortened: as §1
Saccharomyces cerevisiae [17] = experiment: Compound was evaluated for antifungal activity against Saccharomyces cerevisiae IAM 4861 as diameter of inhibition zone at a concentration 1 ug/disk; NE means not effective; type: functional, organism-based; procedure, shortened: as §1
Saccharomyces cerevisiae [18] = experiment: Compound was evaluated for antifungal activity against Saccharomyces cerevisiae IAM 4861 as diameter of inhibition zone at a concentration 10 ug/disk and showed incomplete inhibition; type: functional; procedure, shortened: as §1
Penicillium citrinum [19] = experiment: Compound was evaluated for antifungal activity against penicillium ctrinum R-3703 as diameter of inhibition zone at a concentration 1 ug/disk; type: functional; procedure, shortened: as §1
Aspergillus fumigatus [20] = experiment: Compound was evaluated for antifungal activity against Aspergillus fumigatum R-1301 as diameter of inhibition zone at a concentration 1 ug/disk; type: functional; procedure, shortened: as §1
Penicillium citrinum [21] = experiment: Compound was evaluated for antifungal activity against penicillium ctrinum R-3703 as diameter of inhibition zone at a concentration 10 ug/disk; type: functional; procedure, shortened: as §1
Aspergillus fumigatus [22] = experiment: Compound was evaluated for antifungal activity against Aspergillus fumigatum R-1301 as diameter of inhibition zone at a concentration 10 ug/disk; type: functional; procedure, shortened: as §1
Saccharomyces cerevisiae [23] = experiment: Compound was evaluated for antifungal activity against Saccharomyces cerevisiae IAM 4861 as diameter of inhibition zone at a concentration 1 ug/disk and showed incomplete inhibition; type: functional; procedure, shortened: as §1
Candida albicans [24] = experiment: Compound was evaluated for antifungal activity against Candida albicans IFO 1594 as diameter of inhibition zone at a concentration 10 ug/disk; SE means slightly effective; type: functional, organism-based; procedure, shortened: as §1
Saccharomyces cerevisiae [25] = experiment: Compound was evaluated for antifungal activity against Saccharomyces cerevisiae IAM 4861 as diameter of inhibition zone at a concentration 10 ug/disk; NE means not effective; type: functional, organism-based; procedure, shortened: as §1
Fusarium solani [26] = experiment: Compound was evaluated for antifungal activity against Fusarium solani R-2800 as diameter of inhibition zone at a concentration 1 ug/disk and showed incomplete inhibition; type: functional; procedure, shortened: as §1
Candida albicans [27] = experiment: Compound was evaluated for antifungal activity against Candida albicans IFO 1594 as diameter of inhibition zone at a concentration 1 ug/disk and showed incomplete inhibition; type: functional; procedure, shortened: as §1
Candida albicans [28] = experiment: Compound was evaluated for antifungal activity against Candida albicans IFO 1594 as diameter of inhibition zone at a concentration 10 ug/disk and showed incomplete inhibition; type: functional; procedure, shortened: as §1
Fusarium solani [29] = experiment: Compound was evaluated for antifungal activity against Fusarium solani R-2800 as diameter of inhibition zone at a concentration 10 ug/disk and showed incomplete inhibition; type: functional; procedure, shortened: as §1
Saccharomyces cerevisiae [30] = experiment: Compound was evaluated for antifungal activity against Saccharomyces cerevisiae IAM 4861 as diameter of inhibition zone at a concentration 10 ug/disk; type: functional, organism-based
Procedure, shortened: (§2)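 Disk-diffusion assay against the listed yeast strains (C. albicans IFO 1594; S. cerevisiae IAM 4861). Inhibition-zone diameter read after 48 hr incubation, reported as the mean of two samples. Activity scored as not effective, slightly effective, or incomplete inhibition where applicable.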

Candida albicans [31] = experiment: Compound was evaluated for antifungal activity against Candida albicans IFO 1594 as diameter of inhibition zone at a concentration 10 ug/disk; type: functional, organism-based; procedure, shortened: as §2
Penicillium citrinum [32] = experiment: Compound was evaluated for antifungal activity against penicillium ctrinum R-3703 as diameter of inhibition zone at a concentration 0.1 ug/disk; SE means slightly effective; type: functional, organism-based; procedure, shortened: as §1

Molecule	Inhibition zone (Penicillium citrinum [1])	Inhibition zone (Saccharomyces cerevisiae [2])	Inhibition zone (Fusarium solani [3])	Inhibition zone (Aspergillus fumigatus [4])	Inhibition zone (Aspergillus fumigatus [5])	Inhibition zone (Fusarium solani [6])	Inhibition zone (Candida albicans [7])	Inhibition zone (Candida albicans [8])	Inhibition zone (Fusarium solani [9])	Inhibition zone (Saccharomyces cerevisiae [18])	Inhibition zone (Aspergillus fumigatus [20])	Inhibition zone (Penicillium citrinum [21])	Inhibition zone (Aspergillus fumigatus [22])	Inhibition zone (Saccharomyces cerevisiae [23])	Inhibition zone (Candida albicans [28])	further results
COC(=O)/C=C(/OC)[C@H](C)[C@H](/C=C/c1ccccc1)OC (racemic) [listing 1 of 2 here]	inactive	inactive	inactive	inactive	inactive	inactive	inactive	inactive	inactive							Inhibition zone (Penicillium citrinum [10]): Slightly effective; Inhibition zone (Saccharomyces cerevisiae [11]): Slightly effective
COC(=O)\C=C(OC)/C(C)=C(\C=C\c1cccc2ccccc12)OC	inactive	inactive	inactive	inactive	inactive	inactive	inactive	inactive	inactive							Inhibition zone (Aspergillus fumigatus [12]): inactive; Inhibition zone (Saccharomyces cerevisiae [13]): Slightly effective; Inhibition zone (Penicillium citrinum [14]): inactive; Inhibition zone (Penicillium citrinum [15]): inactive; Inhibition zone (Candida albicans [16]): inactive; Inhibition zone (Saccharomyces cerevisiae [17]): inactive
COC(=O)C=C(OC)/C(C)=C(\C=C\c1ccc(OC)c(OC)c1)OC	inactive	inactive	inactive		inactive	inactive	inactive	inactive	inactive	18 mm	8 mm	33 mm	12 mm	12 mm		Inhibition zone (Penicillium citrinum [19]): 18 mm; Inhibition zone (Candida albicans [24]): Slightly effective
COC(=O)/C=C(/OC)[C@H](C)[C@H](/C=C/c1ccccc1)OC [listing 1 of 2 here]	inactive	inactive	inactive	inactive	inactive	inactive	inactive	inactive	inactive							Inhibition zone (Penicillium citrinum [10]): Slightly effective
COC(=O)/C=C(/OC)[C@@H](C)[C@H](/C=C/c1ccccc1)OC (racemic)	inactive	inactive	inactive	inactive	inactive	inactive	inactive	inactive	inactive							Inhibition zone (Aspergillus fumigatus [12]): inactive; Inhibition zone (Penicillium citrinum [14]): inactive; Inhibition zone (Penicillium citrinum [15]): inactive; Inhibition zone (Candida albicans [16]): inactive; Inhibition zone (Saccharomyces cerevisiae [25]): inactive; Inhibition zone (Saccharomyces cerevisiae [17]): inactive
COC(=O)\C=C(OC)/C(C)=C(\C=C\c1ccc2ccccc2c1)OC	inactive	inactive			inactive		inactive		inactive	21 mm	10 mm	13 mm	16 mm	15 mm	14 mm	Inhibition zone (Fusarium solani [26]): 19 mm; Inhibition zone (Candida albicans [27]): 8 mm; Inhibition zone (Penicillium citrinum [14]): inactive; Inhibition zone (Fusarium solani [29]): 27 mm
COC(=O)\C=C(OC)/C(C)=C(\C=C\c1ccccc1)OC	inactive	inactive			inactive		inactive		inactive	46 mm	17 mm	42 mm	36 mm	30 mm	32 mm	Inhibition zone (Fusarium solani [26]): 22 mm; Inhibition zone (Penicillium citrinum [19]): 17 mm; Inhibition zone (Candida albicans [27]): 27 mm; Inhibition zone (Fusarium solani [29]): 30 mm
COC(=O)/C=C(/OC)[C@H](C)[C@H](/C=C/c1ccccc1)OC (racemic) [listing 2 of 2 here]										39 mm		26 mm	23 mm		14 mm	
NYSTATIN						inactive						10 mm	16 mm			Inhibition zone (Saccharomyces cerevisiae [30]): 18 mm; Inhibition zone (Candida albicans [31]): 16 mm
COC(=O)/C=C(/OC)[C@H](C)[C@H](/C=C/c1ccccc1)OC [listing 2 of 2 here]										43 mm		28 mm		25 mm	20 mm	
COC(=O)\C=C(OC)/C(C)=C(\C=C\c1cccs1)OC		inactive	inactive		inactive	inactive	inactive		inactive	49 mm	20 mm	40 mm	29 mm	31 mm	32 mm	Inhibition zone (Penicillium citrinum [19]): 21 mm; Inhibition zone (Penicillium citrinum [32]): Slightly effective; Inhibition zone (Candida albicans [27]): 16 mm
